Source: PubChem
This is a sample that favours compounds with a hit; in the whole collection about 4.2% have one here.
TAAR1 ag – agonists of human TAAR1. Q96RJ0. CHO RD-HGA16 TAAR1, Fluo-8 calcium fluorescence; vehicle wells 0%, saturating PEA agonist 100%. activation, % at 3 µM. 0.99% of 360,000 active;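 active = activation above the mean activation of all test compounds in the run plus 3 SD, cut at about 38% in these data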
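Test system: RD-HGA16 (CHO) cells co-expressing Gα16 and hTAAR1; dosing: one-point dosing at 3 µM (nominal); timing: 17-24 h seeding, 75 min 37 °C dye, 30 min RT; signal: kinetic Fluo-8 calcium fluorescence; read-out basis: % activation relative to PEA EC100 response; controls: DMSO and PEA EC100; replicates: n 1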
OX1R antag-1 – antagonists of human orexin 1 receptor | O43613 | CHO/OX1R cells, Fluo-8 calcium fluorescence, orexin A | inhibition, % at 5 µM | 0.43% of 330,000 active;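 active = inhibition above its plate's threshold, mean inhibition of all tested compounds on the plate plus 3 SD, cut at about 37% in these data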;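 also: 0% = orexin A challenge wells and 100% = SB-334867-A antagonist wells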
Target sequence (O43613 whole entry, looked up): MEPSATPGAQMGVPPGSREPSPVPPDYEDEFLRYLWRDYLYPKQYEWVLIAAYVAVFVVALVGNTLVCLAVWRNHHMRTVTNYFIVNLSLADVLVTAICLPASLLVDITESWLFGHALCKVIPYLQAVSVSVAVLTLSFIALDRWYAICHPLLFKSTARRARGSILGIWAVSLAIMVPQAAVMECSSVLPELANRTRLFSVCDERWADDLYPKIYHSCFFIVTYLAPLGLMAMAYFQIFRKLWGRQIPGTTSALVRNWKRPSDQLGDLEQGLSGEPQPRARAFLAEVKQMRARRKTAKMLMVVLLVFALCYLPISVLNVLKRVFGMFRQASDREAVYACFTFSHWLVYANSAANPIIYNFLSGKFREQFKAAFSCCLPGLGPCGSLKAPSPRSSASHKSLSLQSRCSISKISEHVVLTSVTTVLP
OX1R antag-2 – blocks the human orexin 1 receptor; OX1R-expressing cells, FRET antagonist read-out; AID 485270; O43613; 1.8% of 330,000 active; inhibition, % at 6.6 µM; in the data active = inhibition mostly above about 38%, no sharp cut-off; inactive = mostly below about 40%;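 also: 0% = agonist challenge alone and 100% = reference antagonist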
TAAR1 antag – human TAAR1 antagonism. AID 624466. inhibition, % at 3 µM. 1.5% of 360,000 active. CHO RD-HGA16 TAAR1, Fluo-8 calcium fluorescence, antagonist. Q96RJ0;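 active = inhibition above a per-plate cutoff, the mean inhibition of test compounds on that plate plus 3 SD, cut at about 49% in these data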;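 also: 0% = DMSO plus EC80 beta-PEA response and 100% = DMSO alone without agonist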
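Material: CHO RD-HGA16 cells bearing hTAAR1; compound dosing: one-point dosing, 3 µM nominal final; schedule: dye loading 75 min at 37 °C, then 30 min room temperature; measured by: calcium fluorescence with Fluo-8; control set: vehicle and agonist controls; replication: n of 1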
GalR3 antag – antagonists of human GalR3; 0.44% of 360,000 active; HEK293 GalR3-CNG cAMP membrane potential fluorescence; galR3 body fused to GalR1 C-terminus; inhibition, % at 3 µM; O60755;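 active = inhibition above the screen-wide average plus 3 SD, cut at about 13% in these data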;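 also: forskolin and galanin both at EC90 stimulate the cells; cAMP rise reported by CNG channel membrane potential dye signal; 0% = forskolin plus galanin with DMSO and 100% = forskolin alone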
CHO parental Ca – counter-screen for OX1R antagonists: effect in parental CHO cells. parental CHO-K1, ATP-induced calcium, Fluo-8 fluorescence. inhibition, % at 5.6 µM. 0.63% of 330,000 active;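 active = inhibition above that plate's mean sample inhibition plus 3 SD, cut at about 26% in these data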;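 also: 0% = ATP-challenged DMSO wells and 100% = DMSO wells without ATP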
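test system = CHO parental line | reagent = ATP stimulus | measured by = intracellular calcium via Fluo-8 no-wash fluorescent dye | control set = ATP and no-ATP DMSO wells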
Starred values were filed as active, the others as inactive; . = no result given.

SMILES	TAAR1 ag	OX1R antag-1	OX1R antag-2	TAAR1 antag	GalR3 antag	CHO parental Ca
Cc1cc(N2CCCC2=O)cc(C)c1S(=O)(=O)NCCOc1ccc(C(C)(C)C)cc1	8.3	67.0*	70.3*	41.2	-11.1	40.6*
Cc1ccc(C)n1-n1cnc2sc(-c3ccccc3)cc2c1=O	7.3	-19.8	18.7	22.9	-5.7	-26.4
Cc1ccc(S(=O)(=O)Cc2c(C)noc2C)cc1	11.9	-9.7	0.9	-8.2	-7.4	-3.4
O=C(CN(C(=O)CCC(=O)Nc1nccs1)c1ccccc1F)NCc1ccccc1	-1.7	-7.0	6.0	0.6	-3.4	1.8
COc1cc(/C=C/c2ccc3cccc(OC)c3n2)c(OC(C)=O)c([N+](=O)[O-])c1	7.3	-29.8	59.0*	48.9*	-4.1	-9.7
Cc1cccc(C)c1NC(=S)NCCc1ccccn1	2.9	-18.0	3.7	-15.7	-2.3	-1.0
NS(=O)(=O)c1ccc(N/N=C/c2ccc(C(=O)O)cc2)c([N+](=O)[O-])c1	0.5	-7.8	49.7*	-12.7	-4.3	-8.1
COc1ccc2c(c1)c1nnc(SCC(=O)NC3CC3)nc1n2C	-2.1	-10.6	84.9*	6.0	-7.3	-10.2
Cc1ccccc1S(=O)(=O)Cc1ccc(C(=O)N2CC(C)CC(C)C2)o1 (stereo unspecified)	42.3*	-35.6	12.6	-14.9	-0.9	-10.8
O=C(COC(=O)/C=C/c1ccccc1Cl)NCCNC(=O)COC(=O)/C=C/c1ccccc1Cl	1.0	-17.0	17.7	12.1	0.0	-11.0
Cc1ccc(NS(=O)(=O)c2ccc(NC(=O)c3ccc(Br)o3)cc2)c(C)c1	11.9	39.4	19.2	42.1	-3.7	35.9*
CC(C)(C)OC(=O)N1C[C@H](O)C[C@H]1C(=O)OCC(=O)c1ccc([N+](=O)[O-])cc1	0.3	-4.5	36.6*	11.8	-9.1	-3.5
O=C(COC(=O)c1ccc(Cl)c(S(=O)(=O)N2CCCCCC2)c1)Nc1ccccc1	10.0	-13.2	-6.2	53.3*	-5.5	-10.0
Cc1ccccc1Cn1nc(C)c(NC(=O)c2nc3n(n2)C(C(F)F)CC(C)N3)c1C (stereo unspecified)	3.4	-6.5	8.2	-10.4	-3.9	3.5
CC1CCCN(C(=O)COC(=O)CSc2ccc(C(N)=O)cc2[N+](=O)[O-])C1 (stereo unspecified)	0.8	-15.8	74.2*	9.0	-0.7	-15.5
C=CCCN([C@H](CO)Cc1ccccc1)S(=O)(=O)c1ccccc1Br	0.1	22.9	45.9*	-0.7	-6.9	-18.6
COc1cccc(CNc2nc(NCc3ccccc3)nc3ccsc23)c1	49.0*	.	.	96.4*	-7.4	.
COc1ccc(C(=O)CSc2nnc(-c3cc4ccccc4cc3O)n2Cc2ccco2)cc1	2.0	6.1	53.3*	31.1	-5.1	-20.7
Cc1ccc(S(=O)(=O)N(C)C)cc1NC(=O)C1CCCCN1S(=O)(=O)c1ccccc1 (stereo unspecified)	14.6	-27.1	10.5	-22.0	-2.8	-32.5
COc1ccc(C(=O)Oc2ccc3oc(=O)sc3c2)cc1	5.8	26.7	0.3	4.4	-2.8	57.0*
CCCSc1nnc2nc(C)cc(C)n12	0.2	0.2	13.2	1.4	1.2	0.1
Cc1ccc2nc3c(cc(C(=O)NCC4CCCO4)c(=N)n3C3CCCC3)c(=O)n2c1 (stereo unspecified)	-3.9	-20.7	57.9*	2.2	-5.7	-13.5
O=[N+]([O-])c1c(NCc2ccco2)ccc2nonc12	0.2	-10.3	67.5*	-17.9	-3.3	-4.9
CC1CCN(C(=O)COC(=O)CSc2ccc(C(N)=O)cc2[N+](=O)[O-])CC1	1.4	-17.8	63.1*	-4.0	1.1	-17.8
COc1ccc(Nc2c3ccccc3nc3ccccc23)cc1	4.0	-13.3	10.2	3.0	-9.8	-9.8
SMILES	TAAR1 ag	OX1R antag-1	OX1R antag-2	TAAR1 antag	GalR3 antag	CHO parental Ca
O=C(Nc1ccccn1)C1CCCN1S(=O)(=O)c1ccc(Cl)cc1 (stereo unspecified)	3.6	6.3	54.4	-28.9	-1.4	5.5
Cc1cc(-c2ccc(C)c(S(=O)(=O)NCc3ccc(Br)cc3)c2)on1	-1.7	6.1	22.6	24.0	-2.7	-1.5
COc1ccc(Oc2coc3c(CN4CCOCC4)c(O)ccc3c2=O)cc1	1.2	-3.8	30.4	9.3	-3.0	21.4
O=C(CCCNS(=O)(=O)c1ccc(F)cc1)Nc1ccc(F)cc1	1.7	-9.9	10.6	-8.3	-9.8	-1.1
Cc1cccc(C(=O)NC(=S)NNC(=O)c2ccccc2Cl)c1	147.7*	1.9	-5.5	107.1*	-5.8	-3.7
COc1cccc(NC(=O)C(C)(C)C)c1	15.5	-2.4	8.0	10.4	-8.3	4.6
CCOc1ccc(OCCNC(=O)c2cc(C3CC3)nc3c2cnn3C(C)C)cc1	2.1	.	.	60.3*	-7.3	.
CCOC(=O)C1CCCN(S(=O)(=O)c2ccc(S(=O)(=O)N3CCCC3)cc2)C1 (stereo unspecified)	5.4	10.2	35.6	1.6	-6.3	36.9*
O=C(NC1CCCC1)C(c1ccccc1)N(Cc1ccc2c(c1)OCO2)C(=O)Cc1cccs1 (stereo unspecified)	16.6	-22.8	58.8	50.7*	-6.1	-1.2
O=C(COc1ncnc2ccccc12)NCCc1ccccc1	1.4	-11.3	18.8	-10.1	-7.9	-4.7
Cc1ccccc1N(C(=O)Cn1nnc2ccccc21)C(C(=O)NCc1ccco1)c1ccncc1 (stereo unspecified)	11.5	-39.8	16.4	9.3	1.0	-31.8
CC1(C)CC(=O)C(C2=NC3(CCCCC3)Cc3ccccc32)=C(O)C1	0.5	-1.4	58.0	-14.0	-2.2	-17.8
Cc1nnc(SCC(=O)N2CCN(c3ccccc3)CC2)n1C1CC1	4.8	-12.8	-1.1	4.5	-3.0	-14.0
OC(CCN1CCC2CCC(C2)C1)c1ccc(Br)cc1 (stereo unspecified)	1.8	.	.	-5.8	1.6	.
O=C(c1ccc(-n2cncn2)c([N+](=O)[O-])c1)N1CCN(S(=O)(=O)c2c(F)cccc2F)CC1	0.3	-14.9	25.6	1.4	-3.6	-11.7
Cc1noc(C)c1NC(=O)N(C)C[C@H]1Oc2ccc(NS(=O)(=O)c3cccs3)cc2C(=O)N([C@H](C)CO)C[C@@H]1C	5.7	-9.9	11.2	7.3	-4.9	2.4
O=C(Nc1nnc(C(F)(F)F)s1)c1ccc(Br)s1	7.6	7.3	49.1*	-24.0	-4.2	26.5*
O=C(Nc1ccccc1C(=O)NCc1ccccc1)c1ccccc1Br	5.1	-11.4	2.3	34.6	3.0	-27.0
O=c1[nH]c2cccc(F)c2n2cccc12	6.2	-1.8	9.7	-17.2	-8.9	1.4
CCN(CC)c1ccc(/C=N/NC(=O)CC(C)C)cc1	0.8	-6.8	7.3	2.0	0.0	0.9
CC1CCN(S(=O)(=O)c2ccc([N+](=O)[O-])cc2)CC1	-0.2	-12.6	29.6	-11.8	-8.6	0.6
